Data on 1 compound can be found in ChEMBL document CHEMBL6134900 (J Med Chem, 2025).

This assay deals with NCI-H2030. Briefly: Antitumor activity against human NCI-H2030 cells harboring KRAS G12C mutant/SMARCA4 mutant assessed as cell growth inhibition incubated for 7 days by Incucyte S3 analysis. Format: functional, cell-based. Particulars: time 7.0 day; call rule not given here. The method in brief:
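H2030 cells plated at 500 per well and grown overnight at 37 °C. Treated with 3-fold dilutions of sotorasib, test agent, or both. Confluency imaged every 4 h for 7 days on IncuCyte S3. Synergy scored as Bliss/Lowe consensus, >10 taken as synergy.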

In the case of `C=CC(=O)N1CCN(c2nc(=O)n(-c3c(C)ccnc3C(C)C)c3nc(-c4c(O)cccc4F)c(F)cc23)[C@@H](C)C1`, the Activity result is “Active; Minimal Inhibition Observed”.
